In ChEMBL document CHEMBL3091446, “Development of fluorinated CB(2) receptor agonists for PET studies” (Bioorg Med Chem, 2013):
pIC50, pKi: −log10 of the molar value.

What was measured:
[1] = target: T1, Cannabinoid receptor 2 (Homo sapiens, UniProt P34972); assay: Displacement of [3H]CP-55,940 from human recombinant cannabinoid CB2 receptor expressed in CHO cells at 1 uM; format: cell-based
[2] = target: T1, Cannabinoid receptor 2; assay: Displacement of [3H]CP-55,940 from human recombinant cannabinoid CB2 receptor expressed in CHO cells; format: cell-based
[3] = Lipophilicity, log P of the compound; format: physicochemical; details: octanol/water
[4] = target: T1, Cannabinoid receptor 2; assay: Binding affinity to human cannabinoid CB2 receptor
How it was run: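 Membranes from sonicated CHO cells stably expressing human CB2 (about 100,000 cells/well). Incubated 120 min at 37 °C with 1 nM [3H]CP-55,940, test compound at 10^-10 to 10^-5 M, in TRIS pH 7.4 with 12 mM MgCl2 and 2% BSA. Nonspecific binding defined by 10 µM CP-55,940. Filtration and scintillation counting; duplicates. IC50 by nonlinear regression, converted to Ki by Cheng-Prusoff (Kd 11.8 nM).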

[5] = target: T2, Cannabinoid receptor 1 (Homo sapiens, UniProt P21554); assay: Binding affinity to human cannabinoid CB1 receptor
[6] = species: Homo sapiens; assay: Selectivity ratio of Ki for human recombinant cannabinoid CB1 receptor to Ki for human recombinant cannabinoid CB2 receptor
[7] = target: T2, Cannabinoid receptor 1; assay: Displacement of [3H]CP-55,940 from human recombinant cannabinoid CB1 receptor expressed in CHO cells; format: cell-based
[8] = Metabolic stability in mouse plasma assessed as compound remaining after 10 mins; format: ADME, cell-free; details: read-out: Stability

T1 sequence (P34972 whole entry): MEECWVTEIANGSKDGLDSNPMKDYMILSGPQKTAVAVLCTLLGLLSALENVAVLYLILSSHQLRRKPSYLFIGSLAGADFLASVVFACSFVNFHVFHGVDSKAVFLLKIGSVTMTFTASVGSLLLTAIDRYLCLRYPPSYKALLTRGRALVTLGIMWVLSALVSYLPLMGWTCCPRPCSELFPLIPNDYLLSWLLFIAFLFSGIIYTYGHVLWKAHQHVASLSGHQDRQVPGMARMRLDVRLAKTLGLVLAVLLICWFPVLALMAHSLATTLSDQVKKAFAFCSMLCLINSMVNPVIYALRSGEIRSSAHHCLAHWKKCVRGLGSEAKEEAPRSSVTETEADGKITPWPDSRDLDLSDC
T2 sequence (P21554 whole entry): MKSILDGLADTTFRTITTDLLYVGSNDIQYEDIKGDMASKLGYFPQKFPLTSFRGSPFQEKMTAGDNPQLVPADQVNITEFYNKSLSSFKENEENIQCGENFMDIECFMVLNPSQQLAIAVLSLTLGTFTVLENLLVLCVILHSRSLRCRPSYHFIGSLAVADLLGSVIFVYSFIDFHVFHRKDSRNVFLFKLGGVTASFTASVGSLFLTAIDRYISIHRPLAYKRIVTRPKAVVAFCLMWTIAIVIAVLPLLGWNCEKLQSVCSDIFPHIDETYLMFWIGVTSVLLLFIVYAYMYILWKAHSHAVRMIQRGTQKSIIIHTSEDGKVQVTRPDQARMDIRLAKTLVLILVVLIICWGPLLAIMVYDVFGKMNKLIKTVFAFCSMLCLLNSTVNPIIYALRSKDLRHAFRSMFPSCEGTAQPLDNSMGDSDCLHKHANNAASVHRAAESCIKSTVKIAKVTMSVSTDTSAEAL

Structure (SMILES)	inhibition [1] [%]	pKi [2]	also measured
Cc1ccc(-c2noc(CCC(=O)Nc3ccc4c(c3)c3ccccc3n4CCF)n2)cc1		6.42	
O=C(CCc1nc(-c2ccc(F)cc2Br)no1)Nc1ccc2c(c1)c1ccccc1n2CCO		6.44	
O=C(CCc1nc(-c2ccc(F)cc2)no1)Nc1ccc2c(c1)c1ccccc1n2CCCO		6.71	
O=C(CCc1nc(-c2ccc(Br)cc2F)no1)Nc1ccc2c(c1)c1ccccc1n2CCF		6.32	
COc1ccc(S(=O)(=O)c2ccc([C@H](C)NS(C)(=O)=O)cc2)c(S(=O)(=O)c2ccc(O[11CH3])cc2)c1			logP [3]: 2.15; pKi [4]: 8.35; pKi [5]: 7.10
Cc1c(CCN2CCOCC2)c2cc(O[11CH3])ccc2n1C(=O)c1cccc(Cl)c1Cl			pKi [4]: 7.46; pKi [5]: 5.22
O=C(CCCc1nc(-c2ccc(Cl)cc2)no1)Nc1ccc2c(c1)c1ccccc1n2CCO		6.23	
N#Cc1cc(F)ccc1-c1noc(CCC(=O)Nc2ccc3c(c2)c2ccccc2n3CCO)n1		6.31	
O=C(CCc1nc(-c2ccc(F)cc2Br)no1)Nc1ccc2c(c1)c1ccccc1n2CCCF		5.74	
O=C(CCc1nc(-c2ccc(F)cc2Br)no1)Nc1ccc2c(c1)c1ccccc1n2CCF		8.24	Ratio Ki [6]: > 200; pIC50 [7]: < 6.00
O=C(CCc1nc(-c2ccc(F)cc2Br)no1)Nc1ccc2c(c1)c1ccccc1n2CCCO		7.48	pIC50 [7]: < 6.00
CCCCOc1c(OCC[18F])ccc2cc(C(=O)NC3CCCCC3)c(=O)[nH]c12			remaining at 10 min [8]: 41%; pKi [5]: < 6.00
O=C(CCc1nc(-c2ccc(Cl)cc2)no1)Nc1ccc2c(c1)c1ccccc1n2CCF		6.54	
O=C(CCc1nc(-c2ccc(F)cc2)no1)Nc1ccc2c(c1)c1ccccc1n2CCF		7.39	pIC50 [7]: < 6.00
CCn1c2ccccc2c2cc(NC(=O)CCc3nc(-c4ccc(F)cc4C#N)no3)ccc21		8.16	pKi [7]: < 5.00
O=C(CCc1nc(-c2ccc(F)cc2)no1)Nc1ccc2c(c1)c1ccccc1n2CCO		5.96	
O=C(CCc1nc(-c2ccc(F)cc2Br)no1)Nc1ccc2c(c1)c1ccccc1n2CCCCO		7.02	pIC50 [7]: < 6.00
CCCCOc1c(O[11CH3])ccc2cc(C(=O)NC3CCCCC3)c(=O)[nH]c12			remaining at 10 min [8]: 24%; pKi [5]: < 6.00
CCCCOc1c(OC)ccc2cc(C(=O)NCc3ccc([18F])cc3)c(=O)[nH]c12			pKi [4]: 8.55; pKi [5]: < 5.00
Cc1s/c(=N\C(=O)C2C(C)(C)C2(C)C)n(CCO[11CH3])c1C			pKi [4]: 9.19; pKi [5]: 6.57
O=C(CCc1nc(-c2ccc(Cl)cc2)no1)Nc1ccc2c(c1)c1ccccc1n2CCO		6.00	
O=C(CCCc1nc(-c2ccc(F)cc2Br)no1)Nc1ccc2c(c1)c1ccccc1n2CCF		6.25	
N#Cc1cc(F)ccc1-c1noc(CCC(=O)Nc2ccc3c(c2)c2ccccc2n3CCF)n1		6.07	pIC50 [7]: < 6.00

Now from value to molecule, other results behind:

inhibition [1] [%]	Structure (SMILES)	pKi [2]	also measured
4	Cc1ccc(-c2noc(CCCC(=O)Nc3ccc4c(c3)c3ccccc3n4CCO)n2)cc1		
35	O=C(CCc1nc(-c2ccc(F)cc2Br)no1)Nc1ccc2c(c1)c1ccccc1n2CCCCF		
25	O=C(CCCc1nc(-c2ccc(F)cc2)no1)Nc1ccc2c(c1)c1ccccc1n2CCF		
25	O=C(CCCc1nc(-c2ccc(F)cc2Br)no1)Nc1ccc2c(c1)c1ccccc1n2CCCF		
43	O=C(CCc1nc(-c2ccc(Cl)cc2)no1)Nc1ccc2c(c1)c1ccccc1n2CCCF		
0	Cc1ccc(-c2noc(CCCC(=O)Nc3ccc4c(c3)c3ccccc3n4CCCF)n2)cc1		
23	O=C(CCCc1nc(-c2ccc(Cl)cc2)no1)Nc1ccc2c(c1)c1ccccc1n2CCF		
9	O=C(CCCc1nc(-c2ccc(F)cc2Br)no1)Nc1ccc2c(c1)c1ccccc1n2CCCO		
0	Cc1ccc(-c2noc(CCCC(=O)Nc3ccc4c(c3)c3ccccc3n4CCF)n2)cc1		
0	O=C(CCCc1nc(-c2ccc(F)cc2)no1)Nc1ccc2c(c1)c1ccccc1n2CCCF		
12	O=C(CCCc1nc(-c2ccc(F)cc2)no1)Nc1ccc2c(c1)c1ccccc1n2CCO		
13	Cc1ccc(-c2noc(CCCC(=O)Nc3ccc4c(c3)c3ccccc3n4CCCO)n2)cc1		
13	Cc1ccc(-c2noc(CCC(=O)Nc3ccc4c(c3)c3ccccc3n4CCCF)n2)cc1		
10	O=C(CCc1nc(-c2ccc(F)cc2)no1)Nc1ccc2c(c1)c1ccccc1n2CCCF		
28	Cc1ccc(-c2noc(CCC(=O)Nc3ccc4c(c3)c3ccccc3n4CCCO)n2)cc1		
0	O=C(CCCc1nc(-c2ccc(F)cc2Br)no1)Nc1ccc2c(c1)c1ccccc1n2CCO		
10	Cc1ccc(-c2noc(CCC(=O)Nc3ccc4c(c3)c3ccccc3n4CCO)n2)cc1		
10	O=C(CCCc1nc(-c2ccc(Cl)cc2)no1)Nc1ccc2c(c1)c1ccccc1n2CCCO		
19	O=C(CCCc1nc(-c2ccc(F)cc2)no1)Nc1ccc2c(c1)c1ccccc1n2CCCO		
35	O=C(CCc1nc(-c2ccc(Br)cc2F)no1)Nc1ccc2c(c1)c1ccccc1n2CCO		
